Our source for the Relative velocity, Km and inhibition values is ChEMBL document CHEMBL1122206, “Use of adenine nucleotide derivatives to assess the potential of exo-active-site-directed reagents as species- or isozyme-specific enzyme inactivators. 5. Interactions of adenosine 5'-triphosphate derivatives with rat pyruvate kinases, Escherichia coli thymidine kinase, and yeast and rat …” (1982).

For experiment [1], the target named is T1, Hexokinase-1 (Rattus norvegicus) (UniProt P05708).
T1 sequence (whole entry): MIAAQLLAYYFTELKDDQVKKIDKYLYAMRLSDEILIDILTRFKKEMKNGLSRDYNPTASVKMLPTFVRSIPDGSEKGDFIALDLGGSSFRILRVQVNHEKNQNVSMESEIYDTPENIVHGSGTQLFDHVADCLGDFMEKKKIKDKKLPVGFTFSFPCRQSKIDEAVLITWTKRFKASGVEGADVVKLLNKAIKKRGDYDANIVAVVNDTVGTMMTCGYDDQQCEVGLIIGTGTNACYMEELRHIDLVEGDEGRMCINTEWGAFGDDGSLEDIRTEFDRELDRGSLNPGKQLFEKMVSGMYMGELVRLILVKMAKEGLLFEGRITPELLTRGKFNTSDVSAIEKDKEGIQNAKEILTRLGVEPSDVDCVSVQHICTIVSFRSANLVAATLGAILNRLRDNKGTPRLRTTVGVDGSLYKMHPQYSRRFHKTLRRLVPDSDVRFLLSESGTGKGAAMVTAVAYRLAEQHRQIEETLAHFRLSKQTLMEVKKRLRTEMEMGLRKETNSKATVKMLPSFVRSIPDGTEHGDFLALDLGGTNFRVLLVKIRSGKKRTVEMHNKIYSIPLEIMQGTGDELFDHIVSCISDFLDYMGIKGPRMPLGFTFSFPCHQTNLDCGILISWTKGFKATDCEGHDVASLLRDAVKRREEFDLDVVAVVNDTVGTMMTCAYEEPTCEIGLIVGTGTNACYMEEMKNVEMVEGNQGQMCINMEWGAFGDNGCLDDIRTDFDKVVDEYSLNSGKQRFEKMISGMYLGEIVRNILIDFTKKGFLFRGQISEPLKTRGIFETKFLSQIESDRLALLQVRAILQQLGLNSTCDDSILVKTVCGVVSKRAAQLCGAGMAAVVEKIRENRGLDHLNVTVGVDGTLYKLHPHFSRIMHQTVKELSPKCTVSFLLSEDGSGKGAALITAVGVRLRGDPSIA
The experiment in a line: Substrate activity for rat hexokinase I as 1:1 Mg complex at 5.0 mM. In outline:
(§1)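 Hexokinase activity read at 22 °C as A340 change, coupled to glucose-6-phosphate dehydrogenase, in 0.05 M Tris-HCl pH 7.6 with 6.6 mM MgCl2, 10 mM α-D-glucose and 0.93 mM NADP. Donor was 5.0 mM MgATP derivative (1:1 Mg complex) in place of ATP. Yeast HK was isoelectric-focused. Rat HK I and III came from electrofocused liver extract, HK II from dialysed muscle extract.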

Experiment [2] deals with T2, Hexokinase-3 (Rattus norvegicus) (UniProt P27926).
T2 sequence (whole entry): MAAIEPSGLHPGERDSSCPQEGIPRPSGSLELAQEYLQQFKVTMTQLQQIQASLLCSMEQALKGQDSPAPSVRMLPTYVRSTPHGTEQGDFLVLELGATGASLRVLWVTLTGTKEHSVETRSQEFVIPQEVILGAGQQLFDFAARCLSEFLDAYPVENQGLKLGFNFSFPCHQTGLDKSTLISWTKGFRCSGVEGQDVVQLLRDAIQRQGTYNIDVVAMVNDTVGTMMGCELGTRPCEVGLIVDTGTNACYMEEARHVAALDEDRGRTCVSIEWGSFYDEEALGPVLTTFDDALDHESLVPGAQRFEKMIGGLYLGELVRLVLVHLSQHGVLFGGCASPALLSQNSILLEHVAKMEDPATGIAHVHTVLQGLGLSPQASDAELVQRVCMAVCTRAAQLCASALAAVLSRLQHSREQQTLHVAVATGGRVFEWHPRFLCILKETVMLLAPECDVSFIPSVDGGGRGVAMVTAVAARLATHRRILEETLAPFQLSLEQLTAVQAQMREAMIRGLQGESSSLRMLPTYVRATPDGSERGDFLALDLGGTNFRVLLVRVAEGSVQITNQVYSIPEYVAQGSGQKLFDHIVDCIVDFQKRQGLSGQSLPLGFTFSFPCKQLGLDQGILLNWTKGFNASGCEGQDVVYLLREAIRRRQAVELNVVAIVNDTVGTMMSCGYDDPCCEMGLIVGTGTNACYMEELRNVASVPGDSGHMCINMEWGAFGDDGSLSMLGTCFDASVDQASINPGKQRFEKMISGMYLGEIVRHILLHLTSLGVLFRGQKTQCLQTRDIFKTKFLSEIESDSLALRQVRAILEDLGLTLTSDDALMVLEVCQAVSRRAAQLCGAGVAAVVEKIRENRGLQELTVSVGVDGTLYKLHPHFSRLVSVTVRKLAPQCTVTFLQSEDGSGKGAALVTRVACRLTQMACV
The experiment in a line: Substrate activity for rat hexokinase III as 1:1 Mg complex at 5.0 mM. In outline: as §1

A short description of experiment [3]: Substrate concentration for half maximal velocity was reported for rat hexokinase I. A digest of the protocol:
(§2)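 Coupled glucose-6-phosphate dehydrogenase/NADP assay: A340 rate at 22 °C in 0.05 M Tris-HCl pH 7.6 with 6.6 mM MgCl2, 10 mM α-D-glucose and 0.93 mM NADP, nucleotide varied. KM was taken from linear double-reciprocal plots. Rat HK I and III came from electrofocused, dialysed liver extract, HK II from dialysed muscle extract, and yeast HK was isoelectric-focused.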

A short description of experiment [4]: Substrate concentration for half maximal velocity was reported for rat hexokinase III. A digest of the protocol:
as §2

A short description of experiment [5]: Substrate concentration for half maximal velocity was reported for yeast hexokinase. In outline:
as §2

In experiment [6] the target is T1, Hexokinase-1 (Rattus norvegicus). In words: Time dependent inhibition of Hexokinase type I activity after 6 h, at 22 degrees celsius, at 5 mM compound.

In the case of `Nc1ncnc2c1ncn2[C@@H]1O[C@H](COP(=O)(O)OP(=O)(O)OP(=O)(O)O)[C@@H](O)[C@H]1O`, the Relative velocity in experiment [1] and in experiment [2] was 1 throughout. In addition, the Km in experiment [3] came out at 440 µM; in experiment [4] it was 910 µM; in experiment [5], 130 µM. Further, the inhibition in experiment [6] turned out to be 0%.

One may read the Km as the concentration of substrate that gives half-maximal velocity. As usually defined, the inhibition is the share of the control response that was lost under treatment.
